Data taken from ChEMBL document CHEMBL5058577, “EUbOPEN Chemogenomics Library 2 (Multiplex)” (2022).

Test system: HEK-293T
Assay: Multiplex assay against HEK293T
Assay type: toxicity, cell-based
Details: human
Outline: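 At seeding, live cells were stained with Hoechst33342, BioTracker Green Microtubule Cytoskeleton Dye, MitoTracker Red and Annexin V Alexa Fluor 680. After compound addition they were imaged on a CQ1 microscope at 37°C and 5% CO2, and CellPathfinder machine-learning gating sorted them into Hoechst high-intensity objects or normal cells, with normal cells further split into healthy, pyknosed or fragmented nuclei and pyknosed cells into mitotic or apoptotic. Tubulin, mitochondrial-mass and membrane-permeability phenotypes are given as per cents of cells with healthy nuclei.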

[1] = 12 h, 1 µM, compound concentration 1 uM, replicate 1
[2] = 12 h, 1 µM, compound concentration 1 uM, replicate 2
[3] = 12 h, 10 µM, compound concentration 10 uM, replicate 1
[4] = 12 h, 10 µM, compound concentration 10 uM, replicate 2
[5] = 24 h, 1 µM, compound concentration 1 uM, replicate 1
[6] = 24 h, 1 µM, compound concentration 1 uM, replicate 2
[7] = 24 h, 10 µM, compound concentration 10 uM, replicate 1
[8] = 24 h, 10 µM, compound concentration 10 uM, replicate 2
[9] = 48 h, 1 µM, compound concentration 1 uM, replicate 1
[10] = 48 h, 1 µM, compound concentration 1 uM, replicate 2
[11] = 48 h, 10 µM, compound concentration 10 uM, replicate 1
[12] = 48 h, 10 µM, compound concentration 10 uM, replicate 2

With CN1CCN(c2ccc(Nc3c4ccccc4nc4ccccc34)cc2)CC1.Cl.Cl.O as the compound, how does the “Population Apoptotic (%)” value [1] read?
Its value is 42%.

What about the “Population Fragmented Nuclei (%)” value [1] of the same compound?
The value was 7%.

What about the “Population Healthy Nuclei (%)” value [1] of the same compound?
Its value is 81%.

What about the “Population Hoechst High Intensity Objects (%)” value [1] of the same compound?
Its value is 3%.

What about the “Population Membrane Permeable-Phenotype (%)” value [1] of the same compound?
Its value is 0%.

What about the “Population Mitochondria Different-Phenotype (%)” value [1] of the same compound?
The value was 50%.

What about the “Population Mitotic Cells (%)” value [1] of the same compound?
The value was 57%.

What about the “Population Normal (%)” value [1] of the same compound?
Its value is 96%.

And the “Population Pyknosed Nuclei (%)” value [1]?
The value was 11%.

And the “Population Tubulin-Different-Phenotype (%)” value [1]?
Its value is 28%.

What about the “Total Cell Count” value [1] of the same compound?
Its value is 411.

What about the “Population Apoptotic (%)” value [2] of the same compound?
Its value is 55%.

What about the “Population Fragmented Nuclei (%)” value [2] of the same compound?
The value was 4%.

What about the “Population Healthy Nuclei (%)” value [2] of the same compound?
Its value is 90%.

What about the “Population Hoechst High Intensity Objects (%)” value [2] of the same compound?
The value was 1%.

And the “Population Mitochondria Different-Phenotype (%)” value [2]?
Its value is 59%.

And the “Population Mitotic Cells (%)” value [2]?
Its value is 45%.

What about the “Population Normal (%)” value [2] of the same compound?
Its value is 98%.

What about the “Population Pyknosed Nuclei (%)” value [2] of the same compound?
Its value is 5%.

What about the “Population Tubulin-Different-Phenotype (%)” value [2] of the same compound?
Its value is 20%.

And the “Total Cell Count” value [2]?
Its value is 364.

And the “Population Apoptotic (%)” value [3]?
Its value is 100%.

And the “Population Fragmented Nuclei (%)” value [3]?
Its value is 24%.

What about the “Population Healthy Nuclei (%)” value [3] of the same compound?
The value was 74%.

What about the “Population Hoechst High Intensity Objects (%)” value [3] of the same compound?
The value was 1%.

And the “Population Membrane Permeable-Phenotype (%)” value [3]?
Its value is 0%.

And the “Population Mitochondria Different-Phenotype (%)” value [3]?
The value was 99%.

What about the “Population Mitotic Cells (%)” value [3] of the same compound?
Its value is 0%.

And the “Population Normal (%)” value [3]?
Its value is 98%.

What about the “Population Pyknosed Nuclei (%)” value [3] of the same compound?
The value was 1%.

What about the “Population Tubulin-Different-Phenotype (%)” value [3] of the same compound?
The value was 97%.

And the “Total Cell Count” value [3]?
The value was 234.

And the “Population Fragmented Nuclei (%)” value [4]?
The value was 40%.

And the “Population Healthy Nuclei (%)” value [4]?
Its value is 58%.

What about the “Population Hoechst High Intensity Objects (%)” value [4] of the same compound?
The value was 0%.

And the “Population Mitochondria Different-Phenotype (%)” value [4]?
The value was 100%.

And the “Population Normal (%)” value [4]?
Its value is 99%.

What about the “Population Tubulin-Different-Phenotype (%)” value [4] of the same compound?
Its value is 92%.

What about the “Total Cell Count” value [4] of the same compound?
The value was 194.

And the “Population Apoptotic (%)” value [5]?
The value was 42%.

And the “Population Fragmented Nuclei (%)” value [5]?
Its value is 9%.

What about the “Population Healthy Nuclei (%)” value [5] of the same compound?
Its value is 84%.

What about the “Population Hoechst High Intensity Objects (%)” value [5] of the same compound?
Its value is 2%.

And the “Population Membrane Permeable-Phenotype (%)” value [5]?
The value was 0%.

What about the “Population Mitochondria Different-Phenotype (%)” value [5] of the same compound?
Its value is 40%.

What about the “Population Mitotic Cells (%)” value [5] of the same compound?
The value was 57%.

And the “Population Normal (%)” value [5]?
The value was 97%.

What about the “Population Pyknosed Nuclei (%)” value [5] of the same compound?
Its value is 5%.

What about the “Population Tubulin-Different-Phenotype (%)” value [5] of the same compound?
Its value is 14%.

And the “Total Cell Count” value [5]?
Its value is 455.

What about the “Population Apoptotic (%)” value [6] of the same compound?
Its value is 46%.

And the “Population Healthy Nuclei (%)” value [6]?
Its value is 86%.

And the “Population Hoechst High Intensity Objects (%)” value [6]?
Its value is 0%.

And the “Population Mitochondria Different-Phenotype (%)” value [6]?
The value was 44%.

What about the “Population Mitotic Cells (%)” value [6] of the same compound?
Its value is 53%.

What about the “Population Normal (%)” value [6] of the same compound?
Its value is 99%.

And the “Population Pyknosed Nuclei (%)” value [6]?
The value was 4%.

What about the “Population Tubulin-Different-Phenotype (%)” value [6] of the same compound?
Its value is 12%.

What about the “Total Cell Count” value [6] of the same compound?
The value was 362.

And the “Population Apoptotic (%)” value [7]?
Its value is 100%.

And the “Population Fragmented Nuclei (%)” value [7]?
Its value is 28%.

What about the “Population Healthy Nuclei (%)” value [7] of the same compound?
Its value is 69%.

And the “Population Hoechst High Intensity Objects (%)” value [7]?
The value was 2%.

What about the “Population Membrane Permeable-Phenotype (%)” value [7] of the same compound?
The value was 0%.

And the “Population Mitochondria Different-Phenotype (%)” value [7]?
The value was 100%.

And the “Population Mitotic Cells (%)” value [7]?
Its value is 0%.

What about the “Population Normal (%)” value [7] of the same compound?
Its value is 97%.

And the “Population Pyknosed Nuclei (%)” value [7]?
The value was 2%.

And the “Population Tubulin-Different-Phenotype (%)” value [7]?
The value was 92%.

And the “Total Cell Count” value [7]?
The value was 247.

What about the “Population Fragmented Nuclei (%)” value [8] of the same compound?
The value was 45%.

And the “Population Healthy Nuclei (%)” value [8]?
Its value is 53%.

And the “Population Hoechst High Intensity Objects (%)” value [8]?
Its value is 0%.

And the “Population Normal (%)” value [8]?
The value was 99%.

What about the “Population Pyknosed Nuclei (%)” value [8] of the same compound?
Its value is 0%.

What about the “Population Tubulin-Different-Phenotype (%)” value [8] of the same compound?
The value was 91%.

What about the “Total Cell Count” value [8] of the same compound?
The value was 206.

What about the “Population Apoptotic (%)” value [9] of the same compound?
Its value is 45%.

What about the “Population Fragmented Nuclei (%)” value [9] of the same compound?
The value was 11%.

What about the “Population Healthy Nuclei (%)” value [9] of the same compound?
The value was 82%.

What about the “Population Hoechst High Intensity Objects (%)” value [9] of the same compound?
The value was 3%.

And the “Population Membrane Permeable-Phenotype (%)” value [9]?
The value was 0%.

What about the “Population Mitochondria Different-Phenotype (%)” value [9] of the same compound?
The value was 30%.

And the “Population Mitotic Cells (%)” value [9]?
The value was 54%.

What about the “Population Normal (%)” value [9] of the same compound?
The value was 96%.

And the “Population Pyknosed Nuclei (%)” value [9]?
Its value is 6%.

What about the “Population Tubulin-Different-Phenotype (%)” value [9] of the same compound?
Its value is 16%.

What about the “Total Cell Count” value [9] of the same compound?
Its value is 581.

What about the “Population Apoptotic (%)” value [10] of the same compound?
The value was 60%.

What about the “Population Fragmented Nuclei (%)” value [10] of the same compound?
Its value is 10%.

What about the “Population Healthy Nuclei (%)” value [10] of the same compound?
Its value is 85%.

And the “Population Hoechst High Intensity Objects (%)” value [10]?
The value was 1%.

What about the “Population Mitochondria Different-Phenotype (%)” value [10] of the same compound?
The value was 36%.

And the “Population Mitotic Cells (%)” value [10]?
Its value is 40%.

And the “Population Normal (%)” value [10]?
The value was 98%.

And the “Population Pyknosed Nuclei (%)” value [10]?
The value was 3%.

What about the “Population Tubulin-Different-Phenotype (%)” value [10] of the same compound?
The value was 12%.

And the “Total Cell Count” value [10]?
Its value is 411.

And the “Population Apoptotic (%)” value [11]?
Its value is 100%.

And the “Population Fragmented Nuclei (%)” value [11]?
The value was 34%.

And the “Population Healthy Nuclei (%)” value [11]?
Its value is 56%.

What about the “Population Hoechst High Intensity Objects (%)” value [11] of the same compound?
The value was 11%.

What about the “Population Membrane Permeable-Phenotype (%)” value [11] of the same compound?
Its value is 0%.

And the “Population Mitochondria Different-Phenotype (%)” value [11]?
Its value is 100%.

And the “Population Mitotic Cells (%)” value [11]?
The value was 0%.

What about the “Population Normal (%)” value [11] of the same compound?
The value was 88%.

And the “Population Pyknosed Nuclei (%)” value [11]?
The value was 9%.

And the “Population Tubulin-Different-Phenotype (%)” value [11]?
Its value is 88%.

What about the “Total Cell Count” value [11] of the same compound?
The value was 318.

What about the “Population Apoptotic (%)” value [12] of the same compound?
The value was 66%.

What about the “Population Fragmented Nuclei (%)” value [12] of the same compound?
The value was 52%.

And the “Population Healthy Nuclei (%)” value [12]?
Its value is 46%.

What about the “Population Hoechst High Intensity Objects (%)” value [12] of the same compound?
The value was 5%.

What about the “Population Mitochondria Different-Phenotype (%)” value [12] of the same compound?
The value was 99%.

What about the “Population Mitotic Cells (%)” value [12] of the same compound?
Its value is 33%.

What about the “Population Normal (%)” value [12] of the same compound?
The value was 94%.

What about the “Population Pyknosed Nuclei (%)” value [12] of the same compound?
Its value is 1%.

What about the “Population Tubulin-Different-Phenotype (%)” value [12] of the same compound?
The value was 89%.

What about the “Total Cell Count” value [12] of the same compound?
Its value is 272.
